Active and inactive are the calls of the source. No cut-off for these calls is given here.
Assays:
[1] = target: Bromodomain-containing protein 3 (Homo sapiens, UniProt Q15059); test: Binding affinity to human partial length BRD3 BD2 (G306 to P416 residues) expressed in bacterial expression system assessed as change in melting temperature at 50 uM at 20 to 85 degreeC by SYPRO orange staining based thermal shift assay
Procedure, shortened: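 DSF thermal shift. 10 µM BD in 50 mM HEPES, 500 mM NaCl pH 7.5, with 50 µM compound or DMSO-matched control and 1:1000 Sypro Orange (ex 465/em 590 nm). Ramp 20–85 °C at 0.03 °C/s. Tm taken as the midpoint between fluorescence max and min. At least three independent experiments, SEM in °C.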

[2] = target: Bromodomain-containing protein 4 (Homo sapiens, UniProt O60885); test: Binding affinity to human partial length BRD4 BD2 (K333 to E460 residues) expressed in bacterial expression system using H4K5acIC8acK12acK16ac-biotinylated peptide as substrate preincubated for 30 mins followed by substrate addition by AlphaScreen assay
[3] = test system: VCaP; test: Downregulation of BRD4 mRNA levels in human VCaP cells at 25 to 2500 nM incubated for 24 hrs by qRT-PCR analysis; format: functional, cell-based; settings: dose 25-2500 nM
Procedure, shortened: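 VCaP cells grown to 50% confluence, then treated with compound or DMSO (Methods state 16 h, legend states 24 h). Total RNA isolated, cDNA made from 1 µg RNA, SYBR Green qPCR run in triplicate. Expression by ΔΔCt, normalised to GAPDH. Three independent experiments, SEM.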

Bromodomain-containing protein 3, sequence (Q15059 2-726 limits assumed): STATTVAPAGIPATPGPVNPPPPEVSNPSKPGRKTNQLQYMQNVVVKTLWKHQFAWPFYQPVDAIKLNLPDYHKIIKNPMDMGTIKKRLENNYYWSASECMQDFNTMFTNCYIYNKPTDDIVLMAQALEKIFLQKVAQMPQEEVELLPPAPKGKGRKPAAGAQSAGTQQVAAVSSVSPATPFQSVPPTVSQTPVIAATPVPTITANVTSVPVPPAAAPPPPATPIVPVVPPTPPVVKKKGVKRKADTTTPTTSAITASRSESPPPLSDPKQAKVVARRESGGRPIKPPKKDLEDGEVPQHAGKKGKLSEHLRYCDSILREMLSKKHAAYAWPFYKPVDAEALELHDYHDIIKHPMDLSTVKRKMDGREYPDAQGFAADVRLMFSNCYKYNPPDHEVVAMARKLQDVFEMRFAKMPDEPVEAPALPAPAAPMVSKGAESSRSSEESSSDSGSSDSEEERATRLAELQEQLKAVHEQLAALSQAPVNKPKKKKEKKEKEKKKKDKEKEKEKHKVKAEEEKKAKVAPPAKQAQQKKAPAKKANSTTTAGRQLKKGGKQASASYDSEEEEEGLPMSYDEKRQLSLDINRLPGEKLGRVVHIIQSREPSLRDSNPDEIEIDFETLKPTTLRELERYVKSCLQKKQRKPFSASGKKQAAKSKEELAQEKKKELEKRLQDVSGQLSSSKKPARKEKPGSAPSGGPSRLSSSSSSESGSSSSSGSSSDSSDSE

## CC(=O)OC[C@]12CC[C@H]3[C@@H](C[C@H]4O[C@]45CC=CC(=O)[C@]35C)[C@]1(O)CC[C@@]2(O)[C@@](C)(O)[C@H]1CC(C)=C(C)C(=O)O1
[1]
  ΔTm: 7.45 °C
[2]
  IC50: 142 nM
[3]
  Activity: inactive

— ChEMBL document CHEMBL5316292 (J Med Chem, 2023)
